Laboratory results reported in ChEMBL document CHEMBL1158566, “The bisnaphthalimides as new active lead compounds against Plasmodium falciparum” (Bioorg Med Chem, 2010).
Activity calls are given as the source filed them. The rule behind the calls is not given here.

Legend:
[1] = Cytotoxicity against mouse J774.1 cells after 48 hrs by alamar blue satining; type: cell-based; conditions: J774.1, 48 h
How it was run: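 J774.1 macrophages at 1×10^5 cells/mL in phenol-red-free RPMI (10% FCS, 2 mM glutamine, 10 mM Hepes pH 7.2, 50 µM 2-mercaptoethanol, antibiotics) with increasing compound concentrations, 24 h at 37 °C, 5% CO2. AlamarBlue added to 10%, further 24 and 48 h incubation. Absorbance read at 540 nm against 630 nm reference. Final DMSO ≤1%, duplicates.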

Plasmodium falciparum [2] = experiment: Antiplasmodial activity against chloroquine-sensitive Plasmodium falciparum 3D7 assessed as parasite-specific LDH release after 72 hrs by Malstat assay; type: functional, organism-based; conditions: 3D7, 72 h
How it was run: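 Synchronized 3D7 ring stages seeded at 1% parasitemia with compound (in H2O or DMSO) across 10 pM–100 µM. DMSO 0.5% served as negative control. Cultured 72 h in triplicate, then viability read as Plasmodium lactate dehydrogenase activity (Malstat). Each compound run two to four times. IC50 and standard deviation calculated.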

Plasmodium falciparum [3] = experiment: Antiplasmodial activity against blood stage forms of chloroquine-sensitive Plasmodium falciparum 3D7 assessed as dysfunctional intracellular membrane biosynthesis at IC50 after 72 hrs by electron microscopy; type: functional, organism-based
How it was run: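 Blood-stage P. falciparum cultured in vitro, exposed 72 h to compound or to 0.5 vol % DMSO control. Fixed in 1% glutaraldehyde/4% paraformaldehyde in PBS, post-fixed in 1% OsO4/1.5% K3[Fe(CN)6], uranyl acetate stained, ethanol-dehydrated and Epon-embedded. Ultrathin sections post-stained with 1% uranyl acetate and examined by transmission EM for intracellular membrane whirls.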

Plasmodium falciparum [4] = experiment: Antiplasmodial activity against chloroquine-resistant Plasmodium falciparum Dd2 assessed as parasite-specific LDH release after 72 hrs by Malstat assay; type: functional, organism-based; conditions: Dd2, 72 h
How it was run: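 P. falciparum asexual blood stages: synchronized ring-stage cultures at 1% parasitemia, exposed to compounds (in water or DMSO) over 10 pM–100 µM for 72 h in triplicate. 0.5% DMSO served as negative control. Viability was read as parasite lactate dehydrogenase activity (Malstat). Each compound was run two to four times, and IC50 with standard deviation was calculated.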

SMILES: CC(C)(CN1C(=O)c2cccc3cc([N+](=O)[O-])cc(c23)C1=O)C[N+](C)(C)CCCCCC[N+](C)(C)CC(C)(C)CN1C(=O)c2cccc3cc([N+](=O)[O-])cc(c23)C1=O
- IC50 [1]: > 100 µM
- IC50 (Plasmodium falciparum [2]): 660 nM
- Activity (Plasmodium falciparum [3]): Active

SMILES: CC(C)(CN1C(=O)c2cccc3c([N+](=O)[O-])ccc(c23)C1=O)C[N+](C)(C)CCCCCC[N+](C)(C)CC(C)(C)CN1C(=O)c2cccc3c([N+](=O)[O-])ccc(c23)C1=O
- IC50 [1]: > 100 µM
- IC50 (Plasmodium falciparum [2]): 3480 nM

SMILES: CCC[N+](C)(C)CC(C)(C)CN1C(=O)c2cccc3cccc(c23)C1=O
- IC50 [1]: > 100 µM
- IC50 (Plasmodium falciparum [2]): 9810 nM
- IC50 (Plasmodium falciparum [4]): 8.11 µM

SMILES: C[N+](C)(C)CCCCCCCCCCCC[N+](C)(C)C
- IC50 [1]: > 100 µM
- IC50 (Plasmodium falciparum [2]): 395 nM

SMILES: CC(C)(CN1C(=O)c2cccc3cccc(c23)C1=O)C[N+](C)(C)CCCCCCBr
- IC50 [1]: > 100 µM
- IC50 (Plasmodium falciparum [2]): 430 nM
- IC50 (Plasmodium falciparum [4]): 0.89 µM

SMILES: CC(C)(CN1C(=O)c2cccc3cc(N)cc(c23)C1=O)C[N+](C)(C)CCCCCC[N+](C)(C)CC(C)(C)CN1C(=O)c2cccc3cc(N)cc(c23)C1=O
- IC50 [1]: > 100 µM
- IC50 (Plasmodium falciparum [2]): 22600 nM

SMILES: C[N+](C)(C)CCCCCCCCCC[N+](C)(C)C [DECAMETHONIUM BROMIDE]
- IC50 [1]: > 100 µM
- IC50 (Plasmodium falciparum [2]): 911 nM

SMILES: C[N+](C)(CCCCCCCCCCCC[N+](C)(C)CCCN1C(=O)c2cccc3cccc(c23)C1=O)CCCN1C(=O)c2cccc3cccc(c23)C1=O
- IC50 [1]: > 100 µM
- IC50 (Plasmodium falciparum [2]): 219 nM

SMILES: CC(C)(CN1C(=O)c2cccc3cccc(c23)C1=O)C[N+](C)(C)CCCCCC[N+](C)(C)CCCN1C(=O)c2cccc3cccc(c23)C1=O
- IC50 [1]: > 100 µM
- IC50 (Plasmodium falciparum [2]): 400 nM
- Activity (Plasmodium falciparum [3]): Active

SMILES: C[N+](C)(CCCN1C(=O)c2cccc3cccc(c23)C1=O)CCC[N+](C)(C)CCCN1C(=O)c2cccc3cccc(c23)C1=O
- IC50 [1]: > 100 µM
- IC50 (Plasmodium falciparum [2]): > 100000 nM

SMILES: C[N+](C)(CCCCCCCCCC[N+](C)(C)CCCN1C(=O)c2cccc3cccc(c23)C1=O)CCCN1C(=O)c2cccc3cccc(c23)C1=O
- IC50 [1]: > 100 µM
- IC50 (Plasmodium falciparum [2]): 145 nM

SMILES: C[N+](C)(CCCCCCCCCCC[N+](C)(C)CCCN1C(=O)c2cccc3cccc(c23)C1=O)CCCN1C(=O)c2cccc3cccc(c23)C1=O
- IC50 [1]: > 100 µM
- IC50 (Plasmodium falciparum [2]): 170 nM

SMILES: C[N+](C)(CCCCC[N+](C)(C)CCCN1C(=O)c2cccc3cccc(c23)C1=O)CCCN1C(=O)c2cccc3cccc(c23)C1=O
- IC50 [1]: > 100 µM
- IC50 (Plasmodium falciparum [2]): > 100000 nM

SMILES: C[N+](C)(C)CCCCCC[N+](C)(C)C [HEXAMETHONIUM BROMIDE]
- IC50 [1]: > 100 µM
- IC50 (Plasmodium falciparum [2]): > 100000 nM

SMILES: C[N+](C)(CCCCCCCC[N+](C)(C)CCCN1C(=O)c2cccc3cccc(c23)C1=O)CCCN1C(=O)c2cccc3cccc(c23)C1=O
- IC50 [1]: > 100 µM
- IC50 (Plasmodium falciparum [2]): 64 nM

SMILES: C[N+](C)(CCCCCCCCC[N+](C)(C)CCCN1C(=O)c2cccc3cccc(c23)C1=O)CCCN1C(=O)c2cccc3cccc(c23)C1=O
- IC50 [1]: > 100 µM
- IC50 (Plasmodium falciparum [2]): 60 nM

SMILES: C[N+](C)(CCCCCC[N+](C)(C)CCCN1C(=O)c2cccc3cccc(c23)C1=O)CCCN1C(=O)c2cccc3cccc(c23)C1=O
- IC50 [1]: > 100 µM
- IC50 (Plasmodium falciparum [2]): 7990 nM

SMILES: CC(C)(CN1C(=O)c2cccc3cccc(c23)C1=O)C[N+](C)(C)CCCCCC[N+](C)(C)CC(C)(C)CN1C(=O)c2cccc3cccc(c23)C1=O
- IC50 [1]: > 100 µM
- IC50 (Plasmodium falciparum [2]): 800 nM

SMILES: CC(C)(CN1C(=O)c2cccc3c(N)ccc(c23)C1=O)C[N+](C)(C)CCCCCC[N+](C)(C)CC(C)(C)CN1C(=O)c2cccc3c(N)ccc(c23)C1=O
- IC50 [1]: > 100 µM
- IC50 (Plasmodium falciparum [2]): 6760 nM
- IC50 (Plasmodium falciparum [4]): 7.39 µM

SMILES: C[N+](C)(CCCCCCC[N+](C)(C)CCCN1C(=O)c2cccc3cccc(c23)C1=O)CCCN1C(=O)c2cccc3cccc(c23)C1=O
- IC50 [1]: > 100 µM
- IC50 (Plasmodium falciparum [2]): 510 nM

SMILES: C[N+](C)(CCCC[N+](C)(C)CCCN1C(=O)c2cccc3cccc(c23)C1=O)CCCN1C(=O)c2cccc3cccc(c23)C1=O
- IC50 [1]: > 100 µM
- IC50 (Plasmodium falciparum [2]): > 100000 nM

SMILES: CN(C)CCCN1C(=O)c2cccc3cccc(c23)C1=O
- IC50 [1]: > 100 µM
- IC50 (Plasmodium falciparum [2]): > 100000 nM
